The source of these data is ChEMBL document CHEMBL2321691 (J Med Chem, 2013).

Assay [1] deals with HeLa. As to the kind of experiment: Inhibition of microtubule system in human HeLa cells at 10 nM after 18 hrs by confocal microscopic analysis. The assay is classed as cell-based. The method, boiled down: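 HeLa cells grown on poly-L-lysine coverslips and treated 18 h at 10^-8 M. Washed in HPEM (pH 6.6), fixed 15 min in 4% paraformaldehyde, permeabilized with 0.5% Triton X-100. Stained with anti-α-tubulin (1:150, 1 h), then CY3 anti-mouse IgG (1:100, 1 h, 4 °C). Imaged by confocal microscopy; representative of at least three experiments.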

The test system of assay [2] is HeLa. Kind of assay: Cell cycle arrest in human HeLa cells assessed as accumulation at G2/M phase at 10^-8 M incubated for 18 hrs by propidium iodide staining-based FACS flow cytometric analysis relative to control. The assay is classed as functional. The method, boiled down:
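HeLa cells treated 18 h at 10^-8 M, with untreated controls run in parallel. 2-4 x 10^5 cells fixed overnight in 70% ethanol at 4 °C, washed in PBS, then incubated 1 h at room temperature with 1 mg/mL RNAse A and 20 µg/mL propidium iodide. DNA content read by FACSCalibur flow cytometry; percentage of cells in G2/M. Representative of three experiments.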
In general terms: In flow cytometry, cells or beads pass a laser one at a time.

The test system of the next assay is HT-29. As to the kind of experiment: Cytotoxicity against human HT-29 cells assessed as growth inhibition after 72 hrs by XTT assay. The format is functional, cell-based. To be noted: HT-29, 72 h. The method, boiled down: (§1)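 Cells seeded at 1.5 x 10^3 per well (A549, HeLa, HT-29) or 3 x 10^3 (HL-60) in medium with 10% heat-inactivated FBS. Compound tested from 10-5 to 10-13 M for 72 h at 37 °C, then XTT readout. […] Triplicate wells, three experiments; mean ± S.D.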

A further assay has as its system A549. As to the kind of experiment: Cytotoxicity against human A549 cells assessed as growth inhibition after 72 hrs by XTT assay. The format is functional, cell-based. Conditions: A549, 72 h. The method, boiled down:
as §1

Assay [3] has as its system HeLa. Kind of assay: Cytotoxicity against human HeLa cells assessed as growth inhibition after 72 hrs by XTT assay. For orientation: Tetrazolium dyes change colour on reduction, which living cells bring about.
The species entered for another assay is Bos taurus. Kind of assay: Inhibition of bovine brain tubulin polymerization at 20 uM after 30 mins by spectrophotometry. The gist of the method:
(§2)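 Bovine brain tubulin at 1.5 mg/mL, pH 6.7, in 0.1 M MES, 1 mM EGTA, 1 mM MgCl2, 1 mM β-ME, 1.5 mM GTP with ligand. Incubated 20 °C for 30 min, then on ice 10 min. Assembly read as the A450 rise on a shift from 4 to 38 °C; inhibition is plateau minus baseline against ligand-free control. IC50 from monoexponential fits.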

The nature of assay [4]: Inhibition of bovine brain tubulin polymerization after 30 mins by spectrophotometry. Further details: species or system Bos taurus. The method, boiled down: as §2
A further assay concerns HL-60. Kind of assay: Cytotoxicity against human HL60 cells assessed as growth inhibition after 72 hrs by XTT assay. The format is functional, cell-based. To be noted: HL-60, 72 h. The method, boiled down: as §1
Assay [5] has as its system HeLa. Kind of assay: Induction of apoptosis in human HeLa cells assessed as processing of procaspase-3 into the p19/p17 active form at 50 nM by Western blotting analysis. The assay is classed as functional, cell-based. The gist of the method: (§3)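 HeLa cells given 50 nM compound for several times; untreated controls run in parallel. About 5 x 10^6 cells lysed and run on reducing SDS gels (12% for caspase-3, 8% for PARP), then blotted to nitrocellulose. Probed overnight with anti-active caspase-3 (p19/p17) or C2.10 anti-PARP (116 kDa and p85), each 1:1000. β-actin loading control; ECL detection. Three experiments.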
On the technique in general: A western blot detects proteins with antibodies after separation by electrophoresis.

For assay [6], the system named is HeLa. As to the kind of experiment: Induction of apoptosis in human HeLa cells assessed as accumulation at sub-G0/G1 phase at 50 nM after 72 hrs by […] analysis. The assay is classed as functional, cell-based.
Assay [7] deals with HeLa. As to the kind of experiment: Induction of apoptosis in human HeLa cells assessed as PARP cleavage at 50 nM by Western blotting analysis. The assay is classed as functional, cell-based. The method, boiled down:
as §3

Assay [8] concerns HeLa. Kind of assay: Induction of apoptosis in human HeLa cells assessed as accumulation of DNA at sub-G0/G1 phase incubated for 24 hrs by propidium iodide staining-based FACS flow cytometric analysis relative to control. To be noted: in the assay text read “72 hrs” for “24 hrs”. The format is functional. The gist of the method: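 Apoptosis counted as percentage of HeLa cells in the sub-G0/G1 peak. Cells fixed in 70% ethanol, stained 1 h with RNAse A (1 mg/mL) and propidium iodide (20 µg/mL), then read by flow cytometry. Time-course used 5-100 nM for 18-72 h.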

In assay [9] the test system is HeLa. Kind of assay: Induction of apoptosis in human HeLa cells at 50 nM after 72 hrs by […] analysis in presence of caspase inhibitor z-VAD-fmk relative to control. The format is functional.
Assay [10] has as its system HeLa. Kind of assay: Induction of apoptosis in human HeLa cells at 50 nM after 72 hrs by […] analysis relative to control. The format is functional.

SMILES strings stand for the structures. The source made the active and inactive calls. The rule behind the calls is not given here.

Consider `C=C(c1cc(OC)c(OC)c(OC)c1)c1ccc2c(c1)c(C(N)=O)cn2C`, for which the inhibition (as a rule, the percentage by which the read-out fell short of the control) in the assay on HeLa [1] was “Active”. Further, the Activity in the assay on HeLa [2] is more than 85%. For the same molecule, the IC50 (in general, the point on the concentration scale where inhibition reaches its midpoint) with HT-29 worked out at 0.51 nM; in the assay on A549, 1.8 nM; in the assay on HeLa [3] it was 0.25 nM; in assay [4], 900 nM; in the assay with HL-60, 0.11 nM. Further, the inhibition in the assay filed under Bos taurus was 93%. Moreover, the outcome in the assay with HeLa [5], in the assay with HeLa [6] and in the assay with HeLa [7] was Active.

Take `COc1cc(C(=CC#N)c2ccc3c(c2)c(C#N)cn3C)cc(OC)c1OC`: the inhibition entry with HeLa [1] was “Active”. In addition, the Activity with HeLa [2] was more than 85%. The IC50 is 2.1 nM in the assay with HT-29; 4.9 nM in the assay on A549; 3.5 nM in the assay with HeLa [3]; 4700 nM in [4]; 4.8 nM in the assay with HL-60. In the assay filed under Bos taurus, this molecule came in with an inhibition of 90%. The outcome in the assay on HeLa [5], in the assay on HeLa [6] and with HeLa [7] was Active.

Consider `COc1cc(C(C)c2ccc3c(ccn3C)c2)cc(OC)c1OC` (configuration not stated), for which the inhibition entry in the assay with HeLa [1] is “Active”. In the assay on HeLa [2], the Activity is listed as more than 85%. Moreover, the concentration for half-maximal inhibition (IC50) in the assay with HT-29 came out at 3.8 nM; with A549 it was 6.8 nM; in the assay on HeLa [3], 0.64 nM; in [4] it was 1000 nM; in the assay on HL-60 it was 0.33 nM. Moreover, the inhibition in the assay filed under Bos taurus was determined as 100%. The result in the assay with HeLa [5], in the assay on HeLa [6] and with HeLa [7] was Active.

For the molecule `C=C(c1cc(OC)c(OC)c(OC)c1)c1ccc2c(c1)c(C#N)cn2C`, in the assay on HeLa [1], the inhibition entry was “Active”. For the same molecule, the Activity with HeLa [2] is given as more than 83%; in the assay on HeLa [8] it was 20%; with HeLa [9] it was 5%; in the assay on HeLa [10], 19.5%. In addition, the IC50 with HT-29 came to 3.9 nM; in the assay on A549, 8.4 nM; in the assay with HeLa [3], 2.9 nM; in [4], 1200 nM; in the assay with HL-60 it was 1.3 nM. This molecule yielded an inhibition in the assay listed under Bos taurus of 93%. In addition, the outcome in the assay with HeLa [5], in the assay on HeLa [6] and with HeLa [7] was Active.
